Test results published in ChEMBL document CHEMBL4706639, “Discovery of Novel Azetidine Amides as Potent Small-Molecule STAT3 Inhibitors” (J Med Chem, 2021).
Active and inactive are the calls of the source. The calls are words filed in the database; no cut-off is given here.

Tests used:
MDA-MB-231 [1] = experiment: Antiproliferative activity against human MDA-MB-231 cells assessed as reduction in cell viability incubated for 72 hrs by CyQuant assay; format: functional, cell-based; conditions: MDA-MB-231, 72 h
MDA-MB-468 [2] = experiment: Antiproliferative activity against human MDA-MB-468 cells harbouring STAT3 assessed as reduction in cell viability incubated for 72 hrs by CyQuant assay; format: functional, cell-based; conditions: MDA-MB-468, 72 h
MCF7 [3] = experiment: Antiproliferative activity against human MCF7 cells assessed as reduction in cell viability incubated for 72 hrs by CyQuant assay; format: functional, cell-based; conditions: MCF7, 72 h
MCF-10A = experiment: Cytotoxicity against human MCF-10A cells assessed as reduction in cell viability incubated for 72 hrs by CyQuant assay; format: cell-based
MCF7 [4] = experiment: Antiproliferative activity against human MCF7 cells assessed as reduction in cell viability at 2 uM incubated for 24 hrs by Trypan blue exclusion dye based phase contrast microscopic analysis; format: functional
Procedure, shortened: (§1)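 Cells in 6-well culture, untreated or treated once with 2 μM compound. Harvested every 24 h (up to 96 h) and counted as viable cells by trypan blue exclusion under phase-contrast microscopy. Counts plotted against duration of treatment.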

NIH3T3 = experiment: Inhibition of oligonucleotide [32P]-labelled 5'-AGATTTCTAGGAATTCAA probe binding to STAT5 homodimer in mouse NIH3T3 nuclear extract at 10 uM preincubated for 30 mins followed by MGFe probe addition by EMSA analysis
[5] = biological target: T1, Signal transducer and activator of transcription 1 (Mus musculus) (UniProt P42225); experiment: Inhibition of oligonucleotide [32P]-labelled 5'-AGCITCATTTCCCGTAAATCCCTA probe binding to STAT1 homodimer in mouse NIH3T3 nuclear extract at 10 uM preincubated for 30 mins followed by hSIE probe addition by EMSA analysis
T1 sequence (whole entry): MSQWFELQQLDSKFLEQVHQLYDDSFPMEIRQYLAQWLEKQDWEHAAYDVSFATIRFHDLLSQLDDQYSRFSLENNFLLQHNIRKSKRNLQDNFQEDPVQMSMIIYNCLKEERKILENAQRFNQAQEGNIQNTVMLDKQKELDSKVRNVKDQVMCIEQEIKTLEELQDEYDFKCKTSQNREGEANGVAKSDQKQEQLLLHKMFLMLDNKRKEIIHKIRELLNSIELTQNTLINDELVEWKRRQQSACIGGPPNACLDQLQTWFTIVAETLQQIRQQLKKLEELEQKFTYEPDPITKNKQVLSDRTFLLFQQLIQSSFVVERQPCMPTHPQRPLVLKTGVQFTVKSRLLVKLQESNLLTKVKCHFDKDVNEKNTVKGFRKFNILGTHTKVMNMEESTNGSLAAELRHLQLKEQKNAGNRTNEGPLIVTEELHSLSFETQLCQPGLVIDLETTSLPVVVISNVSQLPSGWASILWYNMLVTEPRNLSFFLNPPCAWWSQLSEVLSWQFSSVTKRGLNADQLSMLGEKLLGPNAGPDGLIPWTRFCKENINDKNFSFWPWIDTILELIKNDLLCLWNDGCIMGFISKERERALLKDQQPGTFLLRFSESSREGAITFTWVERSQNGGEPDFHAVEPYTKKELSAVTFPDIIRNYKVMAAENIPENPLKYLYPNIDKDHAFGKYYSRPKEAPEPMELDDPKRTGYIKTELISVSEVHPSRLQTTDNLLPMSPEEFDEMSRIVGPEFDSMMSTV

[6] = biological target: Signal transducer and activator of transcription 3 (Homo sapiens) (UniProt P40763); experiment: Inhibition of oligonucleotide [32P]-labelled 5'-AGCITCATTTCCCGTAAATCCCTA hSIE probe binding to STAT3 in human MDA-MB-468 cell nuclear extract at 5 uM by EMSA analysis; conditions: time upper […], TDE = time-dependent effect
MDA-MB-231 [7] = experiment: Anticlonogenic activity against human MDA-MB-231 cells assessed as inhibition of colony formation upto 1 uM incubated for 4 hrs by crystal violet staining based assay; format: functional, cell-based; conditions: dose microM <=1, time 4.0 hrs
Procedure, shortened: (§2)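 MDA-MB-231 cells seeded as single-cell cultures (250 cells per well), treated once the next day with compound at 0–1 μM and grown until large colonies were visible. Colonies stained with crystal violet for 4 h and photographed. Three independent determinations.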

MDA-MB-231 [8] = experiment: Antiproliferative activity against human MDA-MB-231 cells harbouring STAT3 assessed as reduction in cell viability at upto 10 uM incubated for 72 hrs by CyQuant assay; format: functional, cell-based; conditions: dose microM <=10, time 72.0 hrs
MDA-MB-468 [9] = experiment: Antiproliferative activity against human MDA-MB-468 cells harbouring STAT3 assessed as reduction in cell viability at upto 10 uM incubated for 72 hrs by CyQuant assay; format: functional, cell-based; conditions: dose microM <=10, time 72.0 hrs
[10] = Inhibition of oligonucleotide [32P]-labelled 5'-AGATTTCTAGGAATTCAA probe binding to STAT5 homodimer in mouse NIH3T3 nuclear extract preincubated for 30 mins followed by MGFe probe addition by EMSA analysis
[11] = biological target: Signal transducer and activator of transcription 3 (Mus musculus, UniProt P42227); experiment: Inhibition of oligonucleotide [32P]-labelled 5'-AGCITCATTTCCCGTAAATCCCTA probe binding to STAT3 SH2 domain (unknown origin) preincubated for 30 mins followed by hSIE probe addition by EMSA analysis
MDA-MB-231 [12] = experiment: Antiproliferative activity against human MDA-MB-231 cells assessed as reduction in cell viability at 2 uM incubated for 24 hrs by Trypan blue exclusion dye based phase contrast microscopic analysis; format: functional; procedure, shortened: as §1
[13] = biological target: Signal transducer and activator of transcription 3 (Homo sapiens) (UniProt P40763); experiment: Binding affinity to STAT3 (unknown origin) assessed as change in enthalpy by isothermal titration calorimetry
[14] = biological target: Signal transducer and activator of transcription 3 (Homo sapiens) (UniProt P40763); experiment: Binding affinity to STAT3 (unknown origin) assessed as change in entropy by isothermal titration calorimetry
[15] = biological target: Signal transducer and activator of transcription 3 (Homo sapiens) (UniProt P40763); experiment: Inhibition of STAT3 phosphorylation at Y705 residues in human MDA-MB-468 whole cell lysate at 3 uM at 24 hrs by immunoblotting analysis; format: subcellular
Procedure, shortened: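 MDA-MB-468 cells (DMEM, 10% heat-inactivated FBS) treated with 3 μM compound for 3–24 h or 0.05% DMSO; equal-protein whole-cell RIPA lysates run on SDS-PAGE and immunoblotted for pY705STAT3, total STAT3 and tubulin. Representative of two to three independent determinations.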

MDA-MB-231 [16] = experiment: Anticlonogenic activity against human MDA-MB-231 cells assessed as inhibition of colony formation at 0.5 to 1 uM incubated for 4 hrs by crystal violet staining based assay; format: functional, cell-based; conditions: dose 0.5-1 µM; procedure, shortened: as §2

Signal transducer and activator of transcription 3 (Homo sapiens), sequence (P40763 whole entry): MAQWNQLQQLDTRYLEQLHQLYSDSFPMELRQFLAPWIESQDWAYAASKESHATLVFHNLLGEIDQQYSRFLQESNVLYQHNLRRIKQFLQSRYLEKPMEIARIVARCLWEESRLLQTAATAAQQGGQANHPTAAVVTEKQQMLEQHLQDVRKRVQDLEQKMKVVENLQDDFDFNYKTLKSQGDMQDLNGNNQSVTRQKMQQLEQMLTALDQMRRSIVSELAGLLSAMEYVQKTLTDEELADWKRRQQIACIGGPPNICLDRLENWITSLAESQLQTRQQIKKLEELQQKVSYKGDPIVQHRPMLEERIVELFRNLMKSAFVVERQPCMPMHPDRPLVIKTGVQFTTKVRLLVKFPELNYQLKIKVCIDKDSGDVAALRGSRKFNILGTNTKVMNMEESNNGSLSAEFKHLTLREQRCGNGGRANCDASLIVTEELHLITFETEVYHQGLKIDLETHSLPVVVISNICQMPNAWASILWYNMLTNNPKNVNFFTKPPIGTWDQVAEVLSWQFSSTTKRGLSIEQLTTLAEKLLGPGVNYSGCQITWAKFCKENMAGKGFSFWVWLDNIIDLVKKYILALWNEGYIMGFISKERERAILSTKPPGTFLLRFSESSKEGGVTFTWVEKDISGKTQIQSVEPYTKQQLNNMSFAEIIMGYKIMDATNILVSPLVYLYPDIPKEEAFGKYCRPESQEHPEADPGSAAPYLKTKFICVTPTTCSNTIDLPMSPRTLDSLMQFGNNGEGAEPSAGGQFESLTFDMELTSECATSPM
Signal transducer and activator of transcription 3, sequence (P42227 whole entry, the tested form may be a part): as the sequence (P40763 whole entry) above, with E760D counted along it

| Compound | EC50 (MDA-MB-231 [1]) | EC50 (MDA-MB-468 [2]) | EC50 (MCF7 [3]) | EC50 (MCF-10A) | Activity (MCF7 [4]) | inhibition [6] | IC50 [10] | also measured |
| --- | --- | --- | --- | --- | --- | --- | --- | --- |
| CNC(=O)c1ccc(N(Cc2ccc(C3CCCCC3)cn2)C(=O)[C@H]2CCN2S(=O)(=O)c2c(F)c(F)c(F)c(F)c2F)cc1O | 1.8 µM | 1.8 µM | 3.8 µM | 4.6 µM | inactive | Tde | – | inhibition (NIH3T3): Active; inhibition [5]: Active; inhibition (MDA-MB-231 [7]): inactive |
| O=C(O)c1ccc(N(Cc2ccc(C3CCCCC3)cc2)C(=O)[C@H]2CCN2S(=O)(=O)c2c(F)c(F)c(F)c(F)c2F)cc1O | – | – | – | – | – | – | 9.3 µM | Activity (MDA-MB-231 [8]): inactive; Activity (MDA-MB-468 [9]): inactive |
| O=C(NO)c1ccc(N(Cc2cnc(C3CCCCC3)cn2)C(=O)[C@H]2CCN2S(=O)(=O)c2c(F)c(F)c(F)c(F)c2F)c(F)c1 | – | – | – | – | – | – | – | IC50 [11]: > 2 µM |
| O=C1NC(=O)c2cc(N(Cc3ccc(C4CCCCC4)cn3)C(=O)[C@H]3CCN3S(=O)(=O)c3c(F)c(F)c(F)c(F)c3F)ccc21 | 1.7 µM | 1.9 µM | 7 µM | 8.1 µM | inactive | Tde | – | Activity (MDA-MB-231 [12]): Active; deltaH [13]: -4.97 kcal/mol; -TdeltaS [14]: -3.25 kcal/mol; inhibition [15]: inactive; inhibition (MDA-MB-231 [16]): Active |
| O=C(O)c1ccc(N(Cc2ccc(C3CCCCC3)cc2)C(=O)[C@H]2CCN2S(=O)(=O)c2c(F)c(F)c(F)c(F)c2F)c(F)c1 | > 10 µM | – | – | – | – | – | 17.5 µM | – |
